ChEMBL document CHEMBL1125209, “Boc-CCK-4 derivatives containing side-chain ureas as potent and selective CCK-a receptor agonists” (J Med Chem, 1991)
*1 amine or outer side, *2 acyl side, *3 side chain or, on linkers, in order; H or OH if unused. Where a SMILES comes first, the peptide text is derived from it. Side-chain parts run from the residue outwards. [ ]: non-standard residue; d: D form. The star is where a group is joined. NH(2-CF3-phenyl) = FC(F)(F)c1ccccc1N*; NH(1-naphthyl) = c1ccc2c(N*)cccc2c1; NH(2,6-Me2-phenyl) = Cc1cccc(C)c1N*; NHPh(4-CF3) = FC(F)(F)c1ccc(N*)cc1; NH(3-Cl-phenyl) = Clc1cccc(N*)c1; NH(4-Cl-phenyl) = Clc1ccc(N*)cc1; hCit = NC(=O)NCCCC[C@H](N)C(=O)O; NH(4-Me-phenyl) = Cc1ccc(N*)cc1; NH(2-Me-phenyl) = Cc1ccccc1N*; X3 = O=[N+]([O-])c1ccccc1N*; hLys = NCCCCC[C@H](N)C(=O)O; NH(2-ClPh) = Clc1ccccc1N*; X9 = FC(F)(F)c1cccc(N*)c1; Orn = NCCC[C@H](N)C(=O)O; βNA = c1ccc2cc(N*)ccc2c1; 2Abz = Nc1ccccc1C(=O)O; Boc = CC(C)(C)OC(=O)*; NHcHex = C1CCC(N*)CC1; CO = O=C([*:1])[*:2]; NHBn = c1ccc(CN*)cc1; X2 = CC(C)c1ccccc1N*; NHtBu = CC(C)(C)N*; X10 = Brc1ccccc1N*; X5 = Cc1cccc(N*)c1; X6 = COc1ccccc1N*

Experiments:
[1] = target: T1, Cholecystokinin receptor type A (Cavia porcellus, UniProt Q63931); experiment: Binding affinity for Cholecystokinin type A receptor in guinea pig pancreas by using [125I]BH-CCK-8 as radioligand
T1 sequence (Q63931 whole entry): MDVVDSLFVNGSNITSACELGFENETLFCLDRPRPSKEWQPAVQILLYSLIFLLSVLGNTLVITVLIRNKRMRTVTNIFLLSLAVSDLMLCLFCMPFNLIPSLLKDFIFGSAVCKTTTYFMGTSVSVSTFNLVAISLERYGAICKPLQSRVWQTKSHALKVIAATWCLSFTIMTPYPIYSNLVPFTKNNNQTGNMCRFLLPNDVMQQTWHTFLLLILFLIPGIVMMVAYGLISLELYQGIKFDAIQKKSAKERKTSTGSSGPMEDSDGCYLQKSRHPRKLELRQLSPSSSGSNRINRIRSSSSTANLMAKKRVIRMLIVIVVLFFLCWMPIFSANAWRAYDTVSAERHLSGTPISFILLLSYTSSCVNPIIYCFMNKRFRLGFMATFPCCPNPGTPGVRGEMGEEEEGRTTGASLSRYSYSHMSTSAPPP

[2] = Selectivity ratio of IC50 measured in guinea pig cortex to that of IC50 for guinea pig pancreas; conditions: Cavia porcellus
Cavia porcellus [3] = organism: Cavia porcellus; experiment: Percentage response in phosphoinositide hydrolysis relative to maximal response elicited by CCK-8 in guinea pig pancreatic acini; assay type: functional
In short: (§1)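 Guinea pig pancreatic acini, phosphoinositide hydrolysis. […] Efficacy is expressed as % of the maximal response elicited by CCK-8. Each determination was run in duplicate with <5% sample variability. Means ±SE are given for three or more determinations.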

Cavia porcellus [4] = organism: Cavia porcellus; experiment: Effective concentration for hydrolysis of phosphoinositide in guinea pig pancreatic Acini; assay type: functional; in short: as §1
Cavia porcellus [5] = organism: Cavia porcellus; experiment: The compound was tested for effective concentration for amylase release in guinea pig pancreatic Acini; assay type: functional
In short: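 Amylase release from guinea pig pancreatic acini. […] Each determination was run in duplicate with <5% sample variability. Means ±SE are given where there were three or more determinations.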

Structure (SMILES)	IC50 [1] [nM]	Selectivity [2]	Max response (Cavia porcellus [3]) [%]	EC50 (Cavia porcellus [4]) [nM]	EC50 (Cavia porcellus [5]) [nM]
CC(C)(C)OC(=O)N[C@@H](Cc1c[nH]c2ccccc12)C(=O)N[C@@H](CCCCNC(=O)Nc1ccc(C(F)(F)F)cc1)C(=O)N[C@@H](CC(=O)O)C(=O)N[C@@H](Cc1ccccc1)C(N)=O (Boc-WK([CO-NHPh(4-CF3)])DF-NH2)	170	5	–	–	–
CC(C)(C)OC(=O)N[C@@H](Cc1c[nH]c2ccccc12)C(=O)N[C@@H](CCCCNC(N)=O)C(=O)N[C@@H](CC(=O)O)C(=O)N[C@@H](Cc1ccccc1)C(N)=O (Boc-W[hCit]DF-NH2)	12000	0.083	–	–	–
Cc1ccc(NC(=O)NCCCC[C@H](NC(=O)[C@H](Cc2c[nH]c3ccccc23)NC(=O)OC(C)(C)C)C(=O)N[C@@H](CC(=O)O)C(=O)N[C@@H](Cc2ccccc2)C(N)=O)cc1 (Boc-WK([CO-NH(4-Me-phenyl)])DF-NH2)	–	–	91	140	–
CC(C)(C)OC(=O)N[C@@H](Cc1c[nH]c2ccccc12)C(=O)N[C@@H](CCCCNC(=O)NC1CCCCC1)C(=O)N[C@@H](CC(=O)O)C(=O)N[C@@H](Cc1ccccc1)C(N)=O (Boc-WK([CO-NHcHex])DF-NH2)	–	–	97	55	4.2
CC(C)(C)OC(=O)N[C@@H](Cc1c[nH]c2ccccc12)C(=O)N[C@@H](CCCC/N=C(\S)Nc1ccccc1Cl)C(=O)N[C@@H](CC(=O)O)C(=O)N[C@@H](Cc1ccccc1)C(N)=O	100	29	83	–	20
CC(C)(C)OC(=O)N[C@@H](Cc1c[nH]c2ccccc12)C(=O)N[C@@H](CCCCNC(=O)Nc1ccccc1Br)C(=O)N[C@@H](CC(=O)O)C(=O)N[C@@H](Cc1ccccc1)C(N)=O (Boc-WK([CO-X10])DF-NH2)	3.6	–	–	–	–
CC(C)(C)OC(=O)N[C@@H](Cc1c[nH]c2ccccc12)C(=O)N[C@@H](CCCCNC(=O)Nc1ccccc1Cl)C(=O)N[C@@H](CC(=O)O)C(=O)N[C@@H](Cc1ccccc1)C(N)=O (Boc-WK([CO-NH(2-ClPh)])DF-NH2)	–	–	91	4.6	–
COC(=O)c1ccccc1NC(=O)NCCCC[C@H](NC(=O)[C@H](Cc1c[nH]c2ccccc12)NC(=O)OC(C)(C)C)C(=O)N[C@@H](CC(=O)O)C(=O)N[C@@H](Cc1ccccc1)C(N)=O (Boc-WK([CO-2Abz-OMe])DF-NH2)	34	91	–	–	–
CC(C)(C)OC(=O)N[C@@H](Cc1c[nH]c2ccccc12)C(=O)N[C@@H](CCCCNC(=O)Nc1ccc(Cl)cc1)C(=O)N[C@@H](CC(=O)O)C(=O)N[C@@H](Cc1ccccc1)C(N)=O (Boc-WK([CO-NH(4-Cl-phenyl)])DF-NH2)	60	–	91	–	9.6
Cc1cccc(C)c1NC(=O)NCCCC[C@H](NC(=O)[C@H](Cc1c[nH]c2ccccc12)NC(=O)OC(C)(C)C)C(=O)N[C@@H](CC(=O)O)C(=O)N[C@@H](Cc1ccccc1)C(N)=O (Boc-WK([CO-NH(2,6-Me2-phenyl)])DF-NH2)	800	–	40	910	–
Cc1ccccc1NC(=O)NCCCC[C@H](NC(=O)[C@H](Cc1c[nH]c2ccccc12)NC(=O)OC(C)(C)C)C(=O)N[C@@H](CC(=O)O)C(=O)N[C@@H](Cc1ccccc1)C(N)=O (Boc-WK([CO-NH(2-Me-phenyl)])DF-NH2)	–	–	101	12	–
Cc1cccc(NC(=O)NCCCC[C@H](NC(=O)[C@H](Cc2c[nH]c3ccccc23)NC(=O)OC(C)(C)C)C(=O)N[C@@H](CC(=O)O)C(=O)N[C@@H](Cc2ccccc2)C(N)=O)c1 (Boc-WK([CO-X5])DF-NH2)	–	–	95	51	–
CC(C)(C)OC(=O)N[C@@H](Cc1c[nH]c2ccccc12)C(=O)N[C@@H](CCCCNC(=O)Nc1ccccc1[N+](=O)[O-])C(=O)N[C@@H](CC(=O)O)C(=O)N[C@@H](Cc1ccccc1)C(N)=O (Boc-WK([CO-X3])DF-NH2)	22	–	100	21	1.9
CC(C)(C)OC(=O)N[C@@H](Cc1c[nH]c2ccccc12)C(=O)N[C@@H](CCCCNC(=O)Nc1cccc(C(F)(F)F)c1)C(=O)N[C@@H](CC(=O)O)C(=O)N[C@@H](Cc1ccccc1)C(N)=O (Boc-WK([CO-X9])DF-NH2)	59	–	–	–	–
CC(C)(C)OC(=O)N[C@@H](Cc1c[nH]c2ccccc12)C(=O)N[C@@H](CCCCNC(=O)Nc1ccccc1C(F)(F)F)C(=O)N[C@@H](CC(=O)O)C(=O)N[C@@H](Cc1ccccc1)C(N)=O (Boc-WK([CO-NH(2-CF3-phenyl)])DF-NH2)	8	–	100	6.2	0.77
CC(C)(C)NC(=O)NCCCC[C@H](NC(=O)[C@H](Cc1c[nH]c2ccccc12)NC(=O)OC(C)(C)C)C(=O)N[C@@H](CC(=O)O)C(=O)N[C@@H](Cc1ccccc1)C(N)=O (Boc-WK([CO-NHtBu])DF-NH2)	170	33	73	330	42
CSCC[C@H](NC(=O)[C@H](Cc1ccc(OS(=O)(=O)O)cc1)NC(=O)[C@@H](N)CC(=O)O)C(=O)NCC(=O)N[C@@H](Cc1c[nH]c2ccccc12)C(=O)N[C@@H](CCSC)C(=O)N[C@@H](CC(=O)O)C(=O)N[C@@H](Cc1ccccc1)C(N)=O [SINCALIDE]	–	–	–	1.2	0.47
CC(C)(C)OC(=O)N[C@@H](Cc1c[nH]c2ccccc12)C(=O)N[C@@H](CCCCNC(=O)NCc1ccccc1)C(=O)N[C@@H](CC(=O)O)C(=O)N[C@@H](Cc1ccccc1)C(N)=O (Boc-WK([CO-NHBn])DF-NH2)	230	–	–	–	–
Cc1ccccc1NC(=O)NCCC[C@H](NC(=O)[C@H](Cc1c[nH]c2ccccc12)NC(=O)OC(C)(C)C)C(=O)N[C@@H](CC(=O)O)C(=O)N[C@@H](Cc1ccccc1)C(N)=O (Boc-W[Orn]([CO-NH(2-Me-phenyl)])DF-NH2)	650	23	36	–	420
CC(C)(C)OC(=O)N[C@@H](Cc1c[nH]c2ccccc12)C(=O)N[C@@H](CCCCNC(=O)Nc1cccc2ccccc12)C(=O)N[C@@H](CC(=O)O)C(=O)N[C@@H](Cc1ccccc1)C(N)=O (Boc-WK([CO-NH(1-naphthyl)])DF-NH2)	16	690	103	14	1.6
CC(C)(C)OC(=O)N[C@@H](Cc1c[nH]c2ccccc12)C(=O)N[C@@H](CCCC/N=C(\S)Nc1ccc(Cl)cc1)C(=O)N[C@@H](CC(=O)O)C(=O)N[C@@H](Cc1ccccc1)C(N)=O	270	–	–	–	–
Cc1ccccc1NC(=O)NCCCCC[C@H](NC(=O)[C@H](Cc1c[nH]c2ccccc12)NC(=O)OC(C)(C)C)C(=O)N[C@@H](CC(=O)O)C(=O)N[C@@H](Cc1ccccc1)C(N)=O (Boc-W[hLys]([CO-NH(2-Me-phenyl)])DF-NH2)	93	–	83	–	12
CC(C)c1ccccc1NC(=O)NCCCC[C@H](NC(=O)[C@H](Cc1c[nH]c2ccccc12)NC(=O)OC(C)(C)C)C(=O)N[C@@H](CC(=O)O)C(=O)N[C@@H](Cc1ccccc1)C(N)=O (Boc-WK([CO-X2])DF-NH2)	23	250	85	–	4.4
CC(C)(C)OC(=O)N[C@@H](Cc1c[nH]c2ccccc12)C(=O)N[C@@H](CCCCNC(=O)Nc1ccc2ccccc2c1)C(=O)N[C@@H](CC(=O)O)C(=O)N[C@@H](Cc1ccccc1)C(N)=O (Boc-WK([CO-βNA])DF-NH2)	–	200	79	140	7
CC(C)(C)OC(=O)N[C@@H](Cc1c[nH]c2ccccc12)C(=O)N[C@@H](CCCCNC(=O)Nc1cccc(Cl)c1)C(=O)N[C@@H](CC(=O)O)C(=O)N[C@@H](Cc1ccccc1)C(N)=O (Boc-WK([CO-NH(3-Cl-phenyl)])DF-NH2)	51	–	93	–	4.4
COc1ccccc1NC(=O)NCCCC[C@H](NC(=O)[C@H](Cc1c[nH]c2ccccc12)NC(=O)OC(C)(C)C)C(=O)N[C@@H](CC(=O)O)C(=O)N[C@@H](Cc1ccccc1)C(N)=O (Boc-WK([CO-X6])DF-NH2)	–	–	100	8.4	–
